Legend:
[1] = target: T1, ATP-dependent translocase ABCB1 (Homo sapiens, UniProt P08183); assay: Reversal of P-glycoprotein-mediated multidrug resistance in human MDR1 gene transfected mouse L5178Y cells assessed as fluorescence activity ratio at 200 uM by rhodamine 123 accumulation assay; type: cell-based
In short: (§1)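 Murine L-5178Y lymphoma cells transfected with human MDR1 gene (P-gp-overexpressing), alongside parental cells, treated or untreated with compound; rhodamine 123 accumulation measured by fluorescence; FAR = ratio of fluorescence intensity in treated versus untreated cells, values above 1 taken as MDR reversal.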

[2] = tested on: HSC-3; assay: Cytotoxicity against human HSC3 cells after 48 hrs; type: functional; settings: HSC-3, 48 h
[3] = Cytotoxicity against human HGF cells after 48 hrs; type: cell-based
[4] = tested on: CCRF-CEM; assay: Growth inhibition of human CEM cells after 3 days; type: functional, cell-based; settings: 72 h
In short: (§2)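 Human CEM and Molt 4/C8 T-lymphocytes were grown for three days with or without serial dilutions of the compound. IC50 is the concentration that inhibits cell growth by 50%.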

[5] = Cytotoxicity against human HPLF cells after 48 hrs; type: cell-based
[6] = target: T1, ATP-dependent translocase ABCB1; assay: Reversal of P-glycoprotein-mediated multidrug resistance in human MDR1 gene transfected mouse L5178Y cells assessed as fluorescence activity ratio at 20 uM by rhodamine 123 accumulation assay; type: cell-based; in short: as §1
[7] = tested on: HSC-2; assay: Cytotoxicity against human HSC2 cells after 48 hrs; type: functional; settings: HSC-2, 48 h
[8] = tested on: HSC-4; assay: Cytotoxicity against human HSC4 cells after 48 hrs; type: functional; settings: HSC-4, 48 h
[9] = Cytotoxicity against human HPC cells after 48 hrs; type: cell-based
[10] = tested on: HL-60; assay: Cytotoxicity against human HL60 cells after 48 hrs; type: functional; settings: HL-60, 48 h
[11] = Growth inhibition of human Molt4/C8 cells after 3 days; type: functional, cell-based; settings: MOLT-4, 72 h; in short: as §2

T1 sequence (P08183 whole entry): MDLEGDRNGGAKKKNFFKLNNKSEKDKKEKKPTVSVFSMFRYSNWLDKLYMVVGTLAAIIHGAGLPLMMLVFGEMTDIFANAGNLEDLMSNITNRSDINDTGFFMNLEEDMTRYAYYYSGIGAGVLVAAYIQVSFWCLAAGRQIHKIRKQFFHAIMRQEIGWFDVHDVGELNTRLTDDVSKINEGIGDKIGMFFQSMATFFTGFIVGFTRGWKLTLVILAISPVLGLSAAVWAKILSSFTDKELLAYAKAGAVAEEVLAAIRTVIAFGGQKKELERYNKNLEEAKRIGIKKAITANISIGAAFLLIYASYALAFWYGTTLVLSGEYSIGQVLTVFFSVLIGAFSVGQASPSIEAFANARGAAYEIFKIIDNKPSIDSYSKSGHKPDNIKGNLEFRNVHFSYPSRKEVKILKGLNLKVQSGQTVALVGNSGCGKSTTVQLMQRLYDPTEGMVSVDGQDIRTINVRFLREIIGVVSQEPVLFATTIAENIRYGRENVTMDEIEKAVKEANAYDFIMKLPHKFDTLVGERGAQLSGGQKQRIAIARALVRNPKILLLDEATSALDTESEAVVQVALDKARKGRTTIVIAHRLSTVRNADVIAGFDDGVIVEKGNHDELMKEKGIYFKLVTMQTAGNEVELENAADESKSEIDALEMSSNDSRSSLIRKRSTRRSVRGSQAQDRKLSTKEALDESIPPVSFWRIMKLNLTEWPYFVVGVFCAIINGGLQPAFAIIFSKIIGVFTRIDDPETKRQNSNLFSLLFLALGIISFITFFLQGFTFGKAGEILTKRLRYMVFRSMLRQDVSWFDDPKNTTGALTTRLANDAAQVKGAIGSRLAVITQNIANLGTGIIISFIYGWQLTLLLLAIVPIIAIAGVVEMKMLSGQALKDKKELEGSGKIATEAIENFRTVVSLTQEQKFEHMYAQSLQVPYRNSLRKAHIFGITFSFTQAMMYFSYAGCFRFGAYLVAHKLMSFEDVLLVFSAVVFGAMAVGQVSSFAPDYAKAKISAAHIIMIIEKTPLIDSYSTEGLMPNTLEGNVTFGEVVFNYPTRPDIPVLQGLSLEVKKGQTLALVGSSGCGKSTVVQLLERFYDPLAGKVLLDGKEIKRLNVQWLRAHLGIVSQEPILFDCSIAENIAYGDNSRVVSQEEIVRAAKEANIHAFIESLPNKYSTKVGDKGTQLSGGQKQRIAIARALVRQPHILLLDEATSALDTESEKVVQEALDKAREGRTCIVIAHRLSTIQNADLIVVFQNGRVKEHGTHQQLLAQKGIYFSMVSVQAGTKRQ

Structure (SMILES) | Ratio [1] | CC50 [2] | CC50 at 48 h [3] | IC50 [4] | CC50 at 48 h [5] | Ratio [6] | CC50 [7] | CC50 [8] | CC50 at 48 h [9] | CC50 [10] | IC50 [11]
COc1cc(/C=C/C(=O)c2c(C)[n+]([O-])c3ccccc3[n+]2[O-])cc(OC)c1OC | 41.9 | 6.6 µM | 35 µM | 5.22 µM | 33 µM | 8.15 | 7.8 µM | 6.5 µM | 31 µM | 1.9 µM | 5.51 µM
Cc1c(C(=O)/C=C/c2cccc([N+](=O)[O-])c2)[n+]([O-])c2ccccc2[n+]1[O-] | 3.75 | 122 µM | 47 µM | 15.8 µM | 18 µM | 1.89 | 34 µM | 54 µM | 46 µM | 62 µM | 16.3 µM
Cc1c(C(=O)/C=C/c2ccc(Br)cc2)[n+]([O-])c2ccccc2[n+]1[O-] | 2.81 | 56 µM | 53 µM | 11.6 µM | 26 µM | 2.03 | 19 µM | 36 µM | 43 µM | 23 µM | 17.1 µM
Cc1c(C(=O)/C=C/c2ccc([N+](=O)[O-])cc2)[n+]([O-])c2ccccc2[n+]1[O-] | 2.25 | > 400 µM | 57 µM | 164 µM | 91 µM | 1.28 | 55 µM | 73 µM | > 400 µM | 262 µM | 261 µM
CC(=O)c1c(C)[n+]([O-])c2ccccc2[n+]1[O-] [MEQUINDOX] | 1.04 | 146 µM | > 400 µM | 87.4 µM | > 400 µM | 1.06 | 196 µM | 134 µM | 352 µM | 26 µM | 44.6 µM
Cc1c(C(=O)/C=C/c2ccccc2)[n+]([O-])c2ccccc2[n+]1[O-] | 36.8 | 9.7 µM | 32 µM | 5.92 µM | 35 µM | 10.9 | 8.4 µM | 9.6 µM | 36 µM | 4.1 µM | 6.76 µM
